“Also recorded” adds a separate entry of the source.
How the values were obtained:
[1] = tested on: SARS-CoV-2 replicon; assay: HeLa-integrated SARS-CoV-2 replicon activity, N-HiBiT luminescence; assay type: cell-based
Method in brief: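 HeLa Flp-In T-REx replicon cells plated at 10% confluence, then induced 24 h later with 3 µg/mL doxycycline in regular FBS. After 16-24 h, a lytic detergent buffer with LgBiT and furimazine was added at a volume equal to the media to complement HiBiT-tagged nucleoprotein. Plates were shaken 10 min before reading luminescence. Replicon-free parental cells gave background; compound concentrations were compared with DMSO.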

[2] = tested on: proximal lung organoids; assay: Organoid viability by LDH release; assay type: cell-based, human; settings: days 3 and 4, cordycepin 30 µM
Method in brief: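 Human proximal airway organoids derived from embryonic stem cells, expanded in matrigel in AES expansion medium, plated as one matrigel dome (~2000 organoids) per well. Test compounds (10 or 30 µM) or 0.5% DMSO were added on day 0, with three domes per condition. LDH release was read over 4 days; absorbance at 490 nm minus 680 nm background was converted to % cytotoxicity.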

[3] = tested on: HCoV-229E; assay type: cell-based
[4] = tested on: SARS-CoV-2 SB2 strain
[5] = tested on: AMPK, mTOR, Akt; assay type: cell-based, human; settings: 30 µM, HeLa-replicon cells, doxycycline 24 hours
[6] = tested on: HCoV-229E; assay: microbe, parasite or virus in culture; assay type: cell-based
[7] = tested on: SARS-CoV-2; assay type: cell-based
[8] = tested on: AMPK, mTOR, Akt; assay type: cell-based, human
[9] = tested on: HCoV-229E; assay type: cell-based; remark: listed apart in the source
[10] = tested on: HCoV-229E; settings: concentrations higher than 0.1 µM; cited from earlier work
[11] = tested on: HCoV-229E; assay type: cell-based; remark: listed apart in the source
[12] = tested on: SARS-CoV-2; settings: cited from earlier work

## Nc1ncnc2c1ncn2[C@@H]1O[C@H](CO)C[C@H]1O [Cordycepin, cordycepin]
[1]; 3 µg/mL doxycycline, 24 hours
  inhibition of replicon activity: did not show inhibition of replicon activity
[2]
  cytotoxicity (LDH assay): below 20%
[3]
  infectivity by TCID50, fold higher than that observed for BTZ-1 and ADEP-42: around 5 fold
[4]
  reduction of SARS-CoV-2 RNA release: 99%
[4]; SARS-CoV-2
  SI = CC50/IC50: more than 20
[5]
  AMPK, mTOR or Akt phosphorylation: No significant changes
  total Akt levels: did decrease
  total mTOR protein levels: not affected
[6]; Human coronavirus 229E, Huh-7, read-out: IC50, 229E viral replication (Fig. 6B)
  IC50: 2100 nM
[7]
  difference in SARS-CoV-2 viral RNA release compared to DMSO: 100 fold
[8]
  phosphorylation level of AMPK: increased
  protein level of AMPK: remained constant
  total levels of mTOR and Akt compared to DMSO: large decrease
[9]
  229E viral RNA release in media, time of incubation assay: dramatically reduced viral RNA release in media even up to 72 hpi
  229E viral RNA release, pre-treatment assay: reduced viral RNA release; also recorded: strong inhibition
  level of 229E viral RNA released, time of removal assay: reduced the level of viral RNA released even after being removed

## CN(C)C(=N)N=C(N)N [Metformin, metformin]
[6]
  229E replication, various concentrations: inhibited 229E replication in a dose-dependent manner

## CCC(CC)COC(=O)[C@H](C)N[P@](=O)(OC[C@H]1O[C@@](C#N)(c2ccc3c(N)ncnn23)[C@H](O)[C@@H]1O)Oc1ccccc1 [Remdesivir, remdesivir]
[1]; read-out: IC50, inhibition of replicon activity, 3 µg/mL doxycycline, 24 hours
  IC50: 400 nM
[10]
  inhibition of 229E: ~100%
[9]
  229E viral RNA release, pre-treatment assay: little to no inhibition

## Nc1ncnc2c1ncn2[C@@H]1O[C@H](COP(=O)(O)OP(=O)(O)OP(=O)(O)O)C[C@H]1O [cordycepin-TP]
[6]; 10 µM, same concentration as cordycepin, […]
  229E viral RNA release: only weakly inhibited viral RNA release
[11]
  229E S protein expression (IF): did not impact S protein expression

## COc1ccc2c(c1)[nH]c1c(C)nccc12 [harmine]
[12]
  IC50: 7.5 µM

— paper PMC11543989 (Communications Biology, 2024)
